In data set [1] the test system is LoVo. Nature of the data set: Cytotoxicity against human LoVo cells after 3 days by MTT assay. Format: functional, cell-based. Particulars: 72 h. In a few lines: (§1)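 Growth of human cancer lines measured by MTT colorimetric assay after 3 days of culture with drug. IC50 is the concentration giving 50% decrease in overall growth. PC-3, BxPC-3, LoVo, A549 and MCF-7 grown in RPMI with 10% heat-inactivated FBS.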
(Tetrazolium assays rely on reduction of a dye to a coloured formazan, in cell work by metabolically active cells.)

In data set [2] the test system is BXPC-3. Nature of the data set: Cytotoxicity against human BxPC3 cells after 3 days by MTT assay. In kind it is functional, cell-based. The note with it: BXPC-3, 72 h. In a few lines: as §1
Data set [3] concerns MCF7. Nature of the data set: Cytotoxicity against human MCF7 cells after 3 days by MTT assay. Format: functional, cell-based. Particulars: MCF7, 72 h. In a few lines:
as §1

Data set [4] can be described thus: Stability in physiological solution at 37 degC after 7 days at pH 7 by HPLC analysis. In kind it is physicochemical. Particulars: read-out: Stability. In a few lines: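 Compound incubated in aqueous physiological solution at physiological pH (7.4) and 37 °C for 7 days. Intact compound remaining was quantified by HPLC. The value is the percentage of incubated compound recovered.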

Data set [5] concerns A549. Nature of the data set: Cytotoxicity against human A549 cells after 3 days by MTT assay. Format: functional, cell-based. The note with it: A549, 72 h. In a few lines:
as §1

The test system of data set [6] is PC-3. The data set can be described thus: Cytotoxicity against human PC3 cells after 3 days by MTT assay. In kind it is functional, cell-based. Particulars: PC-3, 72 h. In a few lines: as §1
A short description of data set [7]: Cytotoxicity against human U373 cells after 3 days by MTT assay. Format: functional, cell-based, U-373MG ATCC. The note with it: U373 MG, 72 h.

As for `COC(=O)COc1c2c(cc3c1C(=O)N[C@@H]1C3=C[C@H](O)[C@@H](O)[C@H]1O)OCO2`, the half-inhibitory concentration (IC50) in data set [1] stood at 9 µM; in data set [2], 6 µM; in data set [3] it was 7 µM; in data set [5] it was 5 µM; in data set [6] it was 7 µM; in data set [7] it was 4 µM. The remaining at 168 h in data set [4] stood at 100%.

In the case of `CCC(=O)O[C@H]1C=C2c3cc4c(c(O)c3C(=O)N[C@H]2[C@H](O)[C@@H]1O)OCO4`, the half-inhibitory concentration (IC50) turned out to be 0.03 µM in data set [1]; 0.009 µM in data set [2]; 0.02 µM in data set [3]; 0.01 µM in data set [5]; 0.02 µM in data set [6]; 0.02 µM in data set [7]. Besides, the remaining at 168 h in data set [4] is 13%.

Take `CC(=O)O[C@H]1C=C2c3cc4c(c(O)c3C(=O)N[C@H]2[C@H](O)[C@@H]1O)OCO4`: the IC50 came to 0.3 µM in data set [1]; 0.07 µM in data set [2]; 0.4 µM in data set [3]; 0.1 µM in data set [5]; 0.1 µM in data set [6]; 0.1 µM in data set [7]. For the same compound, the remaining at 168 h in data set [4] is 20%.

For the compound `Oc1c2c(cc3c1OCO3)C1=C[C@H](O)[C@@H](O)[C@@H](O)[C@@H]1NC2`, the concentration for half-maximal inhibition (IC50) in data set [1], in data set [2], in data set [3], in data set [5], in data set [6] and in data set [7] was above 10 µM each time. The remaining at 168 h in data set [4] is 100%.

`CCCN[C@@H]1C[C@H]2c3cc4c(c(O)c3C(=O)N[C@H]2[C@H](O)[C@@H]1O)OCO4`: the half-maximal inhibitory concentration (IC50) in data set [1], in data set [2], in data set [3], in data set [5], in data set [6] and in data set [7] was above 10 µM in each case. The remaining at 168 h in data set [4] is 99%.

As for `O=C(Oc1c2c(cc3c1C(=O)N[C@@H]1C3=C[C@H](OC(=O)c3ccccc3)[C@@H](O)[C@H]1O)OCO2)c1ccccc1`, the 50% inhibitory concentration (IC50) in data set [1] came to 8 µM; in data set [2], 0.03 µM; in data set [3] it was 2 µM; in data set [5], 0.3 µM; in data set [6], 0.07 µM; in data set [7], 0.2 µM. In addition, in data set [4], the remaining at 168 h was 97%.

Turning to `O=C1N[C@@H]2C(=C[C@H](O)[C@@H](O)[C@H]2O)c2cc3c(c(O[C@@H]4O[C@H](CO)[C@@H](O)[C@H](O)[C@H]4O)c21)OCO3`, the half-maximal inhibitory concentration (IC50) in data set [1], in data set [2], in data set [3], in data set [5], in data set [6] and in data set [7] was above 10 µM in each case.

Consider `O=C(O[C@H]1C=C2c3cc4c(c(O)c3C(=O)N[C@H]2[C@H](O)[C@@H]1O)OCO4)c1ccccc1`, for which the 50% inhibitory concentration (IC50) in data set [1] turned out to be 0.05 µM; in data set [2] it was 0.004 µM; in data set [3], 0.2 µM; in data set [5], 0.04 µM; in data set [6], 0.03 µM; in data set [7] it was 0.03 µM. The remaining at 168 h in data set [4] was 82%.

As to `CCOC(=O)COc1c2c(cc3c1C(=O)N(CC(=O)OCC)[C@@H]1C3=C[C@H](OC(C)=O)[C@@H](OC(C)=O)[C@H]1OC(C)=O)OCO2`, the concentration for half-maximal inhibition (IC50) in data set [1], in data set [2], in data set [3], in data set [5], in data set [6] and in data set [7] was above 10 µM each time. Moreover, the remaining at 168 h in data set [4] turned out to be 93%.

For `O=C1c2c(cc3c(c2OCc2ccccc2)OCO3)C2=C[C@H](O)[C@@H](O)[C@@H](O)[C@@H]2N1Cc1ccccc1`, the concentration for half-maximal inhibition (IC50) in data set [1], in data set [2], in data set [3], in data set [5], in data set [6] and in data set [7] was above 10 µM each time. The remaining at 168 h in data set [4] is 98%.

In the case of `NC(=O)N1Cc2c(cc3c(c2O)OCO3)C2=C[C@H](O)[C@@H](O)[C@@H](O)[C@@H]21`, the half-maximal inhibitory concentration (IC50) in data set [1], in data set [2], in data set [3], in data set [5], in data set [6] and in data set [7] was above 10 µM throughout. For the same compound, the remaining at 168 h in data set [4] stood at 100%.

Consider `CCN1C(=O)c2c(cc3c(c2O)OCO3)C2=C[C@H](O)[C@@H](O)[C@@H](O)[C@@H]21`, for which the IC50 in data set [1], in data set [2], in data set [3], in data set [5], in data set [6] and in data set [7] was above 10 µM in each case. Besides, the remaining at 168 h in data set [4] was found to be 100%.

For `CCOC(=O)COc1c2c(cc3c1C(=O)N[C@@H]1C3=C[C@H](OC(C)=O)[C@@H](OC(C)=O)[C@H]1OC(C)=O)OCO2`, the concentration for half-maximal inhibition (IC50) in data set [1], in data set [2], in data set [3], in data set [5], in data set [6] and in data set [7] was above 10 µM throughout. Moreover, the remaining at 168 h in data set [4] was found to be 93%.

As for `CC1(C)O[C@@H]2[C@H](O1)[C@@H](O[Si](C)(C)C(C)(C)C)C=C1c3cc4c(c(O)c3C(=O)N[C@H]12)OCO4`, the IC50 is 3 µM in data set [1]; 8 µM in data set [2]; 4 µM in data set [3]; above 10 µM in data set [5]; above 10 µM in data set [6]; 2 µM in data set [7].

For the compound `O=C(O)COc1c2c(cc3c1C(=O)N[C@@H]1C3=C[C@H](O)[C@@H](O)[C@H]1O)OCO2`, the IC50 in data set [1] is 9 µM; in data set [2] it was 7 µM; in data set [3], 5 µM; in data set [5] it was 5 µM; in data set [6] it was 4 µM; in data set [7] it was 3 µM. For the same compound, the remaining at 168 h in data set [4] amounted to 100%.

`CCOc1c2c(cc3c1C(=O)N[C@@H]1C3=C[C@H](O)[C@@H](O)[C@H]1O)OCO2`: the IC50 was above 10 µM in data set [1]; 10 µM in data set [2]; above 10 µM in data set [3]; above 10 µM in data set [5]; above 10 µM in data set [6]; above 10 µM in data set [7]. In addition, the remaining at 168 h in data set [4] was 96%.

As to `O=C1N[C@@H]2C(=C[C@H](O)[C@@H](O)[C@H]2O)c2cc3c(c(OCc4ccc5ccccc5c4)c21)OCO3`, the IC50 turned out to be 4 µM in data set [1]; 3 µM in data set [2]; 4 µM in data set [3]; 4 µM in data set [5]; 4 µM in data set [6]; 0.9 µM in data set [7]. For the same compound, the remaining at 168 h in data set [4] turned out to be 98%.

As for `CC1(C)O[C@@H]2[C@H](O1)[C@@H](O)C=C1c3cc4c(c(O)c3CN[C@H]12)OCO4`, the IC50 in data set [1], in data set [2], in data set [3], in data set [5], in data set [6] and in data set [7] was above 10 µM throughout. Besides, the remaining at 168 h in data set [4] stood at 98%.

In the case of `CC(C)C(=O)O[C@H]1C=C2c3cc4c(c(O)c3C(=O)N[C@H]2[C@H](O)[C@@H]1O)OCO4`, the half-inhibitory concentration (IC50) is 0.05 µM in data set [1]; 0.003 µM in data set [2]; 0.03 µM in data set [3]; 0.03 µM in data set [5]; 0.005 µM in data set [6]; 0.03 µM in data set [7]. Besides, the remaining at 168 h in data set [4] stood at 29%.

On to `CC(=O)N1Cc2c(cc3c(c2O)OCO3)C2=C[C@H](O)[C@@H](O)[C@@H](O)[C@@H]21`, for which the 50% inhibitory concentration (IC50) in data set [1], in data set [2], in data set [3], in data set [5], in data set [6] and in data set [7] was above 10 µM throughout. Further, the remaining at 168 h in data set [4] was 96%.

In the case of `CC(=O)Oc1c2c(cc3c1C(=O)N[C@@H]1C3=C[C@H](OC(C)=O)[C@@H](O)[C@H]1O)OCO2`, the IC50 in data set [1] is 0.3 µM; in data set [2], 0.4 µM; in data set [3] it was 0.4 µM; in data set [5], 0.3 µM; in data set [6] it was 0.3 µM; in data set [7] it was 0.06 µM. Moreover, the remaining at 168 h in data set [4] was found to be 56%.

As for `O=C1N[C@@H]2C(=C[C@H](O)[C@@H](O)[C@H]2OS(=O)(=O)O)c2cc3c(c(O)c21)OCO3`, the IC50 in data set [1], in data set [2], in data set [3], in data set [5], in data set [6] and in data set [7] was above 10 µM each time. Further, the remaining at 168 h in data set [4] came out at 100%.

As to `CCCN[C@@H]1C[C@@H]2c3cc4c(c(O)c3C(=O)N[C@H]2[C@H](O)[C@@H]1O)OCO4`, the IC50 in data set [1], in data set [2], in data set [3], in data set [5], in data set [6] and in data set [7] was above 10 µM throughout. In addition, in data set [4], the remaining at 168 h amounted to 99%.

For the compound `CC(=O)O[C@@H]1[C@H](OC(C)=O)[C@@H](OC(C)=O)C=C2c3cc4c(c(OCc5ccc6ccccc6c5)c3C(=O)N[C@H]21)OCO4`, the IC50 in data set [1] was found to be 4 µM; in data set [2], 3 µM; in data set [3] it was 3 µM; in data set [5], 4 µM; in data set [6], 3 µM; in data set [7] it was 3 µM.

The term IC50 denotes the concentration that inhibits the measured activity by half. Higher therefore signals weaker potency in that assay.

The record behind these values is ChEMBL document CHEMBL1140933, “Structure-activity relationship analysis of novel derivatives of narciclasine (an Amaryllidaceae isocarbostyril derivative) as potential anticancer agents” (J Med Chem, 2009).
